In paper PMC2650427 (Bioconjugate chemistry, 2008):
Where two headings read alike, the source gives them in different places. Marks after values point to notes of the source that are not given here.

What was measured:
Relaxivity = assay type: physicochemical; conditions: 100 mM phosphate buffer, pH 7.4, ambient temperature (~25 °C); saturation recovery; assessed in duplicate
[1] = cited from earlier work
[2] = calculated at 25 °C; cited from earlier work
[3] = Determination of τm by 17O transverse relaxation rate measurements; assay type: physicochemical; conditions: variable temperature 17O NMR at 54 MHz, 15–20 mM, pH 7.40; calculated at 25 °C
NIH/3T3 cells = assay: MR imaging and T1 analysis of labelled cells; assay type: cell-based; conditions: 1.0 mM, 4 h, washes at 1 hour intervals, T1-weighted, 14.1 T
[4] = In vitro cleavage by disulfide exchange with GSH; assay type: physicochemical; conditions: 1.0 mM in DPBS, 37 °C, 4 h; GSH at 4 times the contrast agent; HPLC-MS ion count
Summary of the method: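 Disulfide-linked Gd(III)-DTPA–octaarginine test compound was incubated with increasing GSH (0.25 to 4 equivalents) in 1.0 mM DPBS. Start times were staggered so each sample had 4 h at 37 °C before LC-MS. Separation used a C18 column (4.6 × 250 mm, 5 µm) at 1.0 mL/min with a water/MeCN gradient of 0–60% MeCN over 40 min. Total ion counts of the GSH-exchange product and of the starting material were compared.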

Compound | Relaxivity, 600 MHz (14.1 T) (Relaxivity) [mM⁻¹ s⁻¹] | q (number of bound water molecules) [1] | τm (mean residence lifetime of coordinated water) [2] | τm (mean residence lifetime of coordinated water) [3] [ns] | MR image intensity after leaching (NIH/3T3 cells) | Completeness of disulfide cleavage at 4:1 GSH [4]
O=C([O-])CN1CCN(CC(=O)[O-])CCN(CC(=O)O)CCN(CC(=O)[O-])CC1.[Gd+3] [Gd(III)-DOTA] | 2.12 | 1.2 ^d | 243 ^e ns |  |  | 
O=C([O-])CN(CCN(CC(=O)[O-])CC(=O)O)CCN(CC(=O)[O-])CC(=O)O.[Gd+3] [Gd(III)-DTPA] | 2.09 | 1.2 ^d | 303 ^e ns |  |  | 
Gd(III)-DOTA-SS-Arg8 [compound 3] | 3.52 |  |  | 840 | little loss of signal intensity | 
Gd(III)-DTPA-SS-Arg8 [compound 4] | 3.46 |  |  | 1327 | little loss of signal intensity | complete cleavage is not obtainable
